Reference: ChEMBL document CHEMBL4118206, “Synthesis, characterization and cytotoxicity studies of 1,2,3-triazoles and 1,2,4-triazolo [1,5-a] pyrimidines in human breast cancer cells” (Bioorg Med Chem Lett, 2018)
Activity calls are given as the source filed them. The rule behind the calls is not given here.

Columns and labels:
MDA-MB-231 [1] = assay: Cytotoxicity against human MDA-MB-231 cells assessed as cell growth inhibition after 72 hrs by alamar blue assay; format: functional, cell-based; settings: MDA-MB-231, 72 h
MCF7 [2] = assay: Cytotoxicity against human MCF7 cells assessed as cell growth inhibition after 72 hrs by alamar blue assay; format: functional, cell-based; settings: MCF7, 72 h
MDA-MB-231 [3] = assay: Cytotoxicity against human MDA-MB-231 cells assessed as cell growth inhibition at 25 uM after 72 hrs by alamar blue assay; format: functional, cell-based
MCF7 [4] = assay: Cytotoxicity against human MCF7 cells assessed as cell growth inhibition at 25 uM after 72 hrs by alamar blue assay; format: functional, cell-based
Method in brief: (§1)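 MCF7 cells were seeded at 5000 per well. After 24 h they were exposed to 25 µM compound. Viability was read with AlamarBlue after a 4 h reagent incubation at 24, 48 and 72 h of treatment.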

[5] = target: Vascular endothelial growth factor receptor 1 (Homo sapiens) (UniProt P17948); assay: Inhibition of VEGFR1 in human MCF7 cells assessed as downregulation of protein expression at 5 uM after 48 hrs by Western blot method relative to beta-actin; format: cell-based
Method in brief: (§2)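 MCF7 cells were seeded at 300,000 per 6 cm dish in RPMI + 10% FBS and grown 24 h. They were then treated in RPMI + 2% FBS for 48 h, harvested and immunoblotted at 40 µg protein per lane. Blots were probed with primary antibodies against VEGFR1 and β-actin.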

[6] = target: Vascular endothelial growth factor receptor 1 (Homo sapiens) (UniProt P17948); assay: Inhibition of VEGFR1 in human MCF7 cells assessed as downregulation of protein expression at 10 uM after 48 hrs by Western blot method relative to beta-actin; format: cell-based; method in brief: as §2
MCF7 [7] = assay: Effect on beta-actin protein expression in human MCF7 cells at 5 to 15 uM after 48 hrs by Western blot method; format: ADME, cell-based; settings: mcf7, 48 h; method in brief: as §2
[8] = target: Vascular endothelial growth factor receptor 1 (Homo sapiens) (UniProt P17948); assay: Inhibition of VEGFR1 in human MCF7 cells assessed as downregulation of protein expression after 48 hrs by Western blot method; format: cell-based; method in brief: as §2
[9] = target: Vascular endothelial growth factor receptor 1 (Homo sapiens) (UniProt P17948); assay: Inhibition of VEGFR1 in human MCF7 cells assessed as downregulation of protein expression at 15 uM after 48 hrs by Western blot method relative to beta-actin; format: cell-based; method in brief: as §2
BT-474 = assay: Cytotoxicity against human BT474 cells assessed as cell growth inhibition after 72 hrs by alamar blue assay; format: functional, cell-based; settings: BT-474, 72 h
MCF7 [10] = assay: Cytotoxicity against human MCF7 cells assessed as cell growth inhibition at 25 uM by alamar blue assay; format: functional, cell-based; settings: TDE = time-dependent effect; method in brief: as §1
MCF7 [11] = assay: Effect on beta-actin protein expression in human MCF7 cells at 0.5 to 2 uM after 48 hrs by Western blot method; format: ADME, cell-based; settings: mcf7, 48 h; method in brief: as §2
Ishikawa = assay: Cytotoxicity against human Ishikawa cells assessed as cell growth inhibition after 72 hrs by alamar blue assay; format: functional, cell-based
[12] = target: Vascular endothelial growth factor receptor 1 (Homo sapiens) (UniProt P17948); assay: Inhibition of VEGFR1 in human MCF7 cells assessed as downregulation of protein expression at 0.5 uM after 48 hrs by Western blot method relative to beta-actin; format: cell-based; method in brief: as §2
[13] = target: Vascular endothelial growth factor receptor 1 (Homo sapiens) (UniProt P17948); assay: Inhibition of VEGFR1 in human MCF7 cells assessed as downregulation of protein expression at 2 uM after 48 hrs by Western blot method relative to beta-actin; format: cell-based; method in brief: as §2
[14] = target: Vascular endothelial growth factor receptor 1 (Homo sapiens) (UniProt P17948); assay: Inhibition of VEGFR1 in human MCF7 cells assessed as downregulation of protein expression at 1 uM after 48 hrs by Western blot method relative to beta-actin; format: cell-based; method in brief: as §2

Vascular endothelial growth factor receptor 1 (Homo sapiens), sequence (P17948 whole entry): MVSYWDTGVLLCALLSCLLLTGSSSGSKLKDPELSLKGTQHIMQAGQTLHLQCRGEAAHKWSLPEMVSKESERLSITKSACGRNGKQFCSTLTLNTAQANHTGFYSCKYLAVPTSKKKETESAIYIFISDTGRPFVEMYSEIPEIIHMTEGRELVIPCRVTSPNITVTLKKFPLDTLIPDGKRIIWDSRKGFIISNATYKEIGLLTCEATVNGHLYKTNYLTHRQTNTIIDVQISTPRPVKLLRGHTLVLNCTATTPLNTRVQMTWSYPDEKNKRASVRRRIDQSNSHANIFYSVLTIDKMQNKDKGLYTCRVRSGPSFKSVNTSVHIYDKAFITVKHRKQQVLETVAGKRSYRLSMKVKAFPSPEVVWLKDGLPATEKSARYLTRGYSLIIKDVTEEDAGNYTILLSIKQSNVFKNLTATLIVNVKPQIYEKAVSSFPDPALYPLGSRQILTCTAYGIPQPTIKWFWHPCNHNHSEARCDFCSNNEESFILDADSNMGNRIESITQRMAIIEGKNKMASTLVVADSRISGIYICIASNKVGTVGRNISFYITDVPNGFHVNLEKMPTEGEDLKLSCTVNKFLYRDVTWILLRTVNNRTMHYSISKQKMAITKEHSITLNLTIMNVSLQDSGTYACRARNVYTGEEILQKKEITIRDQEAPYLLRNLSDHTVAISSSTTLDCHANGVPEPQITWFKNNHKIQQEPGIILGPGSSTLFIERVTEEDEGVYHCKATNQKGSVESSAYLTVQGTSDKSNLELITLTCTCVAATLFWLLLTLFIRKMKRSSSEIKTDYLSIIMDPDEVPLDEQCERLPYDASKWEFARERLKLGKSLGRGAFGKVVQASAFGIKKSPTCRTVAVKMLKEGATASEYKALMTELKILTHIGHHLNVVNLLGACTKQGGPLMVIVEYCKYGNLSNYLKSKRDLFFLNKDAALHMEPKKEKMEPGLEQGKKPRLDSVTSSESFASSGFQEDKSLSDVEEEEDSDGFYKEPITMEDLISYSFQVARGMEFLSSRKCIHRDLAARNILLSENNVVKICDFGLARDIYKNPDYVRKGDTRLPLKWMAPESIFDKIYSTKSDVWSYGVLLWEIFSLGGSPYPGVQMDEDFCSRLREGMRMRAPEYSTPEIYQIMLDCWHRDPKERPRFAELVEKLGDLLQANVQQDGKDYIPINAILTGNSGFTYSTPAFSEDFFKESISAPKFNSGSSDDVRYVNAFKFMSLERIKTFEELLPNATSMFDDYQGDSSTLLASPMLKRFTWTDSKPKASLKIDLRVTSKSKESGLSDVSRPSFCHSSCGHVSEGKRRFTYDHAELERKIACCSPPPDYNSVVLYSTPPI

Row | SMILES | IC50 (MDA-MB-231 [1]) | IC50 (MCF7 [2]) | growth inhibition (GI) (MDA-MB-231 [3]) | growth inhibition (GI) (MCF7 [4]) | also measured
1 | c1ccc(-c2ccn3ncnc3n2)cc1 | > 100 µM | 3.91 µM | inactive | – | –
2 | Fc1ccc(-c2ccn3ncnc3n2)cn1 | > 100 µM | > 100 µM | inactive | inactive | –
3 | CCOc1cc(F)ccc1-c1ccn2ncnc2n1 | 50.3 µM | 93.8 µM | inactive | inactive | –
4 | Clc1ccccc1-c1ccccc1-c1ccn2ncnc2n1 | > 100 µM | > 100 µM | inactive | inactive | –
5 | c1ccc(-c2cn(-c3ccc(-c4cc5ccccc5s4)cc3)nn2)cc1 | – | 14.4 µM | – | – | fold change (FC) [5]: 0.8; fold change (FC) [6]: 0.7; Activity (MCF7 [7]): Non-Toxic; inhibition [8]: Dose-dependent effect; fold change (FC) [9]: 0.63; IC50 (BT-474): < 50 µM
6 | Fc1ccc(Cl)cc1-c1ccn2ncnc2n1 | > 100 µM | – | inactive | inactive | –
7 | Fc1ccc(Cl)cc1-c1ccc(-n2cc(-c3ccccc3)nn2)cc1 | – | < 50 µM | – | – | –
8 | Cc1ccccc1-c1ccc(-n2cc(-c3ccccc3)nn2)cc1 | – | < 50 µM | – | – | –
9 | CS(=O)(=O)c1cccc(-c2ccc(-n3cc(-c4ccccc4)nn3)cc2)c1 | – | < 50 µM | – | – | –
10 | N#Cc1cncc(-c2ccc(-n3cc(-c4ccccc4)nn3)cc2)c1 | – | < 50 µM | – | – | –
11 | COc1ccc(F)cc1-c1ccn2ncnc2n1 | > 100 µM | > 100 µM | inactive | inactive | –
12 | CCOc1cc(F)ccc1-c1ccc(-n2cc(-c3ccccc3)nn2)cc1 | 4.81 µM | 1.69 µM | – | – | growth inhibition (GI) (MCF7 [10]): Tde; Activity (MCF7 [11]): Non-Toxic; IC50 (Ishikawa): 1.97 µM; fold change (FC) [12]: 0.8; fold change (FC) [13]: 0.54; inhibition [8]: Dose-dependent effect; fold change (FC) [14]: 0.29; IC50 (BT-474): 4.08 µM
13 | Clc1ccccc1-c1ccn2ncnc2n1 | > 100 µM | > 100 µM | inactive | inactive | –
14 | N#Cc1cncc(-c2ccn3ncnc3n2)c1 | > 100 µM | – | inactive | inactive | –
15 | Clc1ccccc1-c1ccc(-n2cc(-c3ccccc3)nn2)cc1 | – | < 50 µM | – | – | –
16 | c1ccc(-c2ccc(-n3cc(-c4ccccc4)nn3)cc2)cc1 | – | < 50 µM | – | – | –
17 | COc1ccc(F)cc1-c1ccc(-n2cc(-c3ccccc3)nn2)cc1 | – | < 50 µM | – | – | –
